# UPR CHOP act = activators of apoptotic arm of unfolded protein response (CHOP); CHO-CHOP luciferase reporter, UPR activation, luminescence; percent of tunicamycin response over DMSO baseline; activation, % at 10 µM; 330,000 compounds, 0.34% hits;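 active = at 10 µM dose, activation of 40% or more, normalized to positive control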;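 also: 100% = tunicamycin at 10 µg/mL and 0% = DMSO alone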
#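 System: CHO-CHOP luciferase reporter cell line | Buffer or medium: F12 medium containing 10% fetal bovine serum | Doses: One dose, 10 µM in 0.5% DMSO | Times: 6 h compound exposure at 37 °C after overnight seeding | Signal: Luciferase luminescence | Read-out: % activation vs tunicamycin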
# XBP1 UPR activ = adaptive UPR (XBP1) activation | CHO-XBP1 luciferase reporter, IRE1-XBP1 UPR activation, luminescence; percent of tunicamycin response, DMSO as zero | activation, % at 20 µM | 330,000 compounds, 0.33% hits | AID 463104;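 active = versus positive control, 20 µM dose yields 30% or more activation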;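 also: 100% = tunicamycin at 10 µg/mL and 0% = DMSO only wells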
#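 Signal: luciferase luminescence; Assay system: CHO-XBP1 luciferase reporter cells; Amount: one thousand reporter cells per well; Dosing: 20 µM single concentration, DMSO 1%; Benchmarks: high control tunicamycin 10 µg/mL final, low control DMSO vehicle only; Schedule: 6 h compound exposure at 37 °C, 5% CO2; Evaluation: percent activation relative to tunicamycin reference.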
# Mdm2 MdmX PPI = inhibitors of human Mdm2/MdmX interaction. inhibition, % at 8 µM. AID 485346. SaOS-2 split-luciferase Mdm2/MdmX complementation, luminescence. 330,000 compounds, 3% hits. O15151+Q00987;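 active = inhibition of at least 50% at 8 µM in the primary screen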
# Target sequence (O15151 whole entry, looked up): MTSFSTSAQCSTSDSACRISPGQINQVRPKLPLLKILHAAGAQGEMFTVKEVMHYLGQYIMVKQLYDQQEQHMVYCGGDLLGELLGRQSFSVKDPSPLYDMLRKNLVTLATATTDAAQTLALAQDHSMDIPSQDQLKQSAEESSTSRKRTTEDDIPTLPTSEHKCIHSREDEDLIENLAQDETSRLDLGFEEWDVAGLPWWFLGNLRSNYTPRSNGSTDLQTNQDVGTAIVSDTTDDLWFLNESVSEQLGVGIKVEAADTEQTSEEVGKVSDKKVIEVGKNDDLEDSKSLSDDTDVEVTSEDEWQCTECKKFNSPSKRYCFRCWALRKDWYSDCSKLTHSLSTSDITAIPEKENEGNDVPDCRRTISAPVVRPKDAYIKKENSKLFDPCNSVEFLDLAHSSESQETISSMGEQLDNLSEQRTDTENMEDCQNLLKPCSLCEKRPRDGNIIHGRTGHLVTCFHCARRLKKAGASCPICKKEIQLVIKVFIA
# Target sequence (Q00987 whole entry, looked up): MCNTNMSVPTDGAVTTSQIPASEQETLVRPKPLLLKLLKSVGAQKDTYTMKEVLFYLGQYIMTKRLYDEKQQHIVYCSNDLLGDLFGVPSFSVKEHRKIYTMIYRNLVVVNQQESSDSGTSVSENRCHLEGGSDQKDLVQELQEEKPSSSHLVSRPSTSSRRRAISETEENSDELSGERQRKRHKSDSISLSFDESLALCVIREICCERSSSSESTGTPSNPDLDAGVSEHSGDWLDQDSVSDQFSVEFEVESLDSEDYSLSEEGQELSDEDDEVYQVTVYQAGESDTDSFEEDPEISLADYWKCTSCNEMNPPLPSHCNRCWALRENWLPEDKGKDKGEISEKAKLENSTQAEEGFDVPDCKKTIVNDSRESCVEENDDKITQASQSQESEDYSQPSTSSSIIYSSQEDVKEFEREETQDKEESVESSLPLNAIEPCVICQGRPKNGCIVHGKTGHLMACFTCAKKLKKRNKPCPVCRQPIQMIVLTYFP
# Apaf1 inhib = human Apaf-1 inhibition; O14727; reconstituted apoptosome caspase-3 activity, DEVD-Rh110 fluorescence; inhibition, % at 20 µM; 330,000 compounds, 0.71% hits; AID 489030; active = inhibition of at least 40% at 20 µM;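 also: plate controls were DMSO wells for no effect and DEVD-CHO caspase inhibitor wells for full effect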
#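 Medium: Hepes buffer, pH 7.5 / System: biochemical Apaf-1 apoptosome reconstitution / Measured by: Rh110 fluorescence, excitation 480 nm, emission 540 nm / Times: compound with Apaf-1, dATP, procaspase-3 30 min, then 50 min reaction, room temperature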
# UBC13 polyUb = blocks human UBC13 polyubiquitin chain formation | P61088 | TR-FRET | inhibition, % at 20 µM | 330,000 compounds, 0.47% hits | AID 485273; in the data active = inhibition above about 45%, passing the limit was not always enough; inconclusive = no clear call, values can overlap the other calls
# Casp3 counter = counter-screen for UBC13 inhibitors: human caspase-3 inhibition; shares compounds with UBC13 polyUb; Recombinant caspase-3, Caspase-Glo 3/7 luminescence, 60 min; inhibition, % at 20 µM; 1,400 compounds, 4% hits; AID 488856;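 active = mean inhibition across replicates above about 26%, limit read from the data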;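 also: plate controls were DMSO with caspase-3 for no effect and DMSO wells lacking enzyme for full effect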
# UBC13 confirm = confirmation of human UBC13 polyubiquitin inhibitors; inhibition, % at 10 µM; UBC13 polyubiquitination, TR-FRET, biochemical; 1,400 compounds, 68% hits; shares compounds with UBC13 polyUb; in the data active = inhibition above about 45%; inconclusive = no clear call, values can overlap the other calls
# * marks the source's active call; other numbers are inactive results; ? = inconclusive; · = not tested or not shown. Compounds with a hit are over-represented: about 4.1% of the library has one in this group of screens.
SMILES,UPR CHOP act,XBP1 UPR activ,Mdm2 MdmX PPI,Apaf1 inhib,UBC13 polyUb,Casp3 counter,UBC13 confirm
Cc1ccc(N(C)S(=O)(=O)c2c(C)noc2/C=C/N(C)C)cc1,-1,-4,13,21,-15,·,·
COc1ccc(Nc2nc(N3CCCC3)c3ccccc3n2)cc1,7,6,48,39,51*,-2,49*
CC(=O)c1ccccc1OCC(O)CN1CCN(CCN2C(=O)c3cccc4cccc(c34)C2=O)CC1 (stereo unspecified),-1,4,-13,-7,54*,-2,60*
Cn1c2ccccc2c(=O)c2ccc(NCCc3cccs3)cc21,0,2,-233,30,45*,88*,?
NCCCn1c(C(=O)c2cc(Cl)c(N)c(Cl)c2)c2ccccc2[n+]1[O-],1,-2,0,6,97*,1,100*
CN1CCN(c2ccc(S(=O)(=O)N3CCCCC3)cc2NC(=O)c2ccc3ccccc3c2)CC1,3,3,43,-155,46*,-6,52*
COc1ccc(C)cc1NC(=O)c1cc(S(=O)(=O)N2CCCCC2)ccc1N1CCOCC1,1,0,28,8,65*,-3,51*
CC(=O)NC(C)c1cc(Cl)c2ccccc2c1O (stereo unspecified),1,2,27,-2,63*,5,47*
O=C(CSc1ccccc1C(=O)NCCCN1CCCC1=O)NCc1ccco1,-1,-3,10,-8,50*,0,4
CCC(=O)Oc1ccc2c(C)cc(=O)oc2c1C,-1,0,26,4,10,·,·
COc1ccccc1NC(=O)c1cc(S(=O)(=O)N2CCCCCC2)ccc1F,1,1,17,21,68*,-4,90*
COc1ccc(C(=O)Oc2ccc(F)cc2C(=O)/C=C/c2ccc(OC)c(OC)c2)cc1,1,-3,-23,3,21,·,·
COCc1cc(CN2CCCC2)c(O)c2ncccc12,-1,2,38,-10,-15,·,·
CCN(CC)CCNC(=O)c1cc2c(=O)n(C)c3ccccc3c2s1,-1,10,36,2,55*,1,62*
COc1ccc(-c2cc(C(F)(F)F)nc(SCC(N)=O)n2)cc1,-1,-2,-6,5,5,·,·
CC1(C)Cc2c(c(N3CCOCC3)nc3sc4c(=O)[nH]cnc4c23)CS1,-2,5,6,11,50*,-2,54*
COc1c(Cl)cccc1-c1cn2ccc(C)cc2n1,2,-2,-215,-5,9,·,·
COC(=O)COc1coc(CN2CCN(c3cccc(Cl)c3)CC2)cc1=O,-2,-2,8,4,-2,·,·
CSc1nc(Oc2ccc(F)cc2)c2ccccc2n1,-1,3,11,16,9,·,·
O=C(CCCN1C(=O)/C(=C/c2ccccc2Cl)SC1=S)NNC(=O)c1ccc(Cl)cc1,-7,-6,42,17,58*,-1,83*
O=C(O)/C=C/C(=O)N1N=C(c2ccco2)CC1c1ccco1 (stereo unspecified),1,2,6,-2,-8,·,·
O=C1c2cccc3cccc(c23)C(=O)N1CCN1CCN(CC(O)COCc2ccc(Cl)cc2)CC1 (stereo unspecified),0,-5,13,1,98*,-4,108*
COc1ccccc1NC(=O)CSc1nc2ccccc2n1C(C)=O,0,-1,7,-3,46*,-1,28
Cc1nc2ccccn2c1C(=O)N/N=C/c1ccccc1[N+](=O)[O-],2,3,-9,-28,63*,-5,-3
O=S(=O)(/N=C/c1c(O)ccc2ccccc12)c1cccs1,-3,-3,25,15,1,·,·
SMILES,UPR CHOP act,XBP1 UPR activ,Mdm2 MdmX PPI,Apaf1 inhib,UBC13 polyUb,Casp3 counter,UBC13 confirm
Oc1cccc2ccc(/C=C/c3cccs3)nc12,11,5,-31,15,-14,·,·
CCOc1ccc(C(C(=O)NCC2CCCO2)N(C(=O)c2snc(C(N)=O)c2N)c2ccccc2F)cc1 (stereo unspecified),1,-7,-8,14,48*,0,48*
CCN(CC)CCOC(=O)c1ccc(N/C=C(/C#N)c2nc(-c3ccc(OC)cc3)cs2)cc1,4,2,17,35,96*,0,130*
O=C(N/N=C/c1ccc2c(c1)OCO2)c1cc(-c2ccccc2Cl)nc2ccccc12,0,3,20,4,-8,·,·
Cc1cccc(C)c1NC(=O)Cn1c(=O)n(CCCC(=O)NC2CCN(Cc3ccccc3)CC2)c(=O)c2ccccc21,-1,0,2,2,85*,-2,105*
Oc1[nH]c2ccccc2c1N=NC(=S)NCC1CCCO1 (stereo unspecified),2,0,11,1,98*,2,102*
NC(=S)N=Nc1c(O)n(CCCl)c2ccc(Br)cc12,1,8,25,-2,58*,-1,30
Cc1ccc(-c2[nH]c3cc(C(=O)NCCCn4ccnc4)ccc3c(=O)c2O)cc1,0,-2,15,6,46*,-2,43
CC(C)CC(=O)NC(NC(=S)Nc1cccc2cccnc12)C(Cl)(Cl)Cl (stereo unspecified),-1,-1,20,19,-5,·,·
O=C(C[n+]1ccccc1)N/N=C/c1ccc(Cl)c(Cl)c1,0,1,15,0,-1,·,·
CC[C@@]1(c2ccccc2C)C(=O)N(C(=O)OC)N1C(=O)OC,-2,-6,20,-1,-4,·,·
Cn1c(=O)cc(SCC(=O)NCCCN2CCN(c3ccc(F)cc3)CC2)c2ccccc21,-1,-3,16,12,82*,-2,?
Cc1ccsc1C(=O)N1CC(=O)Nc2ccccc21,-1,-1,18,2,-1,·,·
COc1ccc(NCc2n[nH]c(=O)c3ccccc23)cc1,1,1,-16,15,-17,·,·
O=C(NCCCn1ccnc1)C1CCN(S(=O)(=O)c2cc([N+](=O)[O-])ccc2Cl)CC1,0,-2,35,23,82*,-1,64*

# Screening data as filed in PubChem.
